Key:
Adenosine receptor A1 = molecular target: T1, Adenosine receptor A1 (Rattus norvegicus, UniProt P25099); test: Binding affinity towards adenosine A1 receptor using [3H]- CHA
T1 sequence (P25099 whole entry): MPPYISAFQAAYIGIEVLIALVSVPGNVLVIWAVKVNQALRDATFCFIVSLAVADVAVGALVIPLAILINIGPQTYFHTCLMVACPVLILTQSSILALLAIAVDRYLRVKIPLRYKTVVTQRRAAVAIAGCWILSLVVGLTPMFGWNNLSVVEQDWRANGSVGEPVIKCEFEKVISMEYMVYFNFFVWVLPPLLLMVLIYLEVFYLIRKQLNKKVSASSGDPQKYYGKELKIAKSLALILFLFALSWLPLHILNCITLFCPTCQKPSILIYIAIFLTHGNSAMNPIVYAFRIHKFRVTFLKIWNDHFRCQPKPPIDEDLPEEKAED
In short: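 Adenosine A1 binding in membranes of rat whole brain minus brain stem and cerebellum (male Long-Evans, 150–250 g), using [3H]-CHA at 1.0 nM final. Theophylline at 1 mM final was the reference. IC50 from four or five concentrations by nonlinear fit.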

[1] = molecular target: T2, Adrenergic receptor alpha-1 (Rattus norvegicus, UniProt P15823+P23944+P43140)
T2 sequence (P15823 whole entry): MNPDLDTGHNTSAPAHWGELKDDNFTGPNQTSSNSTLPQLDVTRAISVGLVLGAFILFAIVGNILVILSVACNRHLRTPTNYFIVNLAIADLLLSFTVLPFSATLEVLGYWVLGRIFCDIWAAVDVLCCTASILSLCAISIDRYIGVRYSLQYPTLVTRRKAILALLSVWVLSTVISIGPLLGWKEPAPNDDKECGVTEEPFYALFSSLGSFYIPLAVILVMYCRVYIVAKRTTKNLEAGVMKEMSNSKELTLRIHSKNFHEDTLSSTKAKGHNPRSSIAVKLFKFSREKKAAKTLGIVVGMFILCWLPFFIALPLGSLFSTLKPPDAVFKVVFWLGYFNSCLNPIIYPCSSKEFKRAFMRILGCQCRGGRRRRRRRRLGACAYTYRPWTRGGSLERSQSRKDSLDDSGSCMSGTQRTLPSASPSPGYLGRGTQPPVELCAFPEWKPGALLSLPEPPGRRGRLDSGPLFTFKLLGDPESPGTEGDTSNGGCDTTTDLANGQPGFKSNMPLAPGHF
T2 sequence (P23944 whole entry): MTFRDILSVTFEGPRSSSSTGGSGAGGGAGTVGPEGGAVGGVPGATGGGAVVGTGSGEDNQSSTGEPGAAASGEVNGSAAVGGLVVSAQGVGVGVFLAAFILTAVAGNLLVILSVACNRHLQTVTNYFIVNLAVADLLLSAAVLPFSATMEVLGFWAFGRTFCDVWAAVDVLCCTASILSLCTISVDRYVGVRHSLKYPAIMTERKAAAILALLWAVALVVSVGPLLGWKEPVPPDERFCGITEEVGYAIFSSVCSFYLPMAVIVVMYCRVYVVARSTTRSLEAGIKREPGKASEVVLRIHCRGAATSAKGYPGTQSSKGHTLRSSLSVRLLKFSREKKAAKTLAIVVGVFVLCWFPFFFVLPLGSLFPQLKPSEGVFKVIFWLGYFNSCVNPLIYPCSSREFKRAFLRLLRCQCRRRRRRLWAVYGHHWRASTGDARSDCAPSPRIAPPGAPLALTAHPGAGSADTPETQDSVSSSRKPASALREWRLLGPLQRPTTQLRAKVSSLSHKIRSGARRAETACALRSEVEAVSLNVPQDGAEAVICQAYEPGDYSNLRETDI
T2 sequence (P43140 whole entry): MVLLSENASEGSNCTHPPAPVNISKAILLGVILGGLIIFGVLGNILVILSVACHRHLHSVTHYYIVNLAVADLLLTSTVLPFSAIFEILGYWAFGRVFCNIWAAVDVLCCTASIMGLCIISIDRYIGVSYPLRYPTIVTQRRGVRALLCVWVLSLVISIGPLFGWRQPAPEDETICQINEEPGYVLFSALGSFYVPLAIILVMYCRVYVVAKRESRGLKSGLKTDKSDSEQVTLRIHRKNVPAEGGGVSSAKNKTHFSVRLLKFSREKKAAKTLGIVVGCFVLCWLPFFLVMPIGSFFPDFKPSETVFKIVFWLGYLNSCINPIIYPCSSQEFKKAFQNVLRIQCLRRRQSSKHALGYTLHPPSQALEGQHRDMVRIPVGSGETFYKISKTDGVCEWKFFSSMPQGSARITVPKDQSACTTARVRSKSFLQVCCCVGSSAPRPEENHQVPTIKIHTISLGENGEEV

[2] = Displacement of [3H]flunitrazepam from rat brain GABA-A benzodiazepine receptor
Mus musculus [3] = species on record: Mus musculus; test: Ability to inhibit locomotor activity using ataxia test.; assay type: functional; details: read-out: MED
In short: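 Male Swiss–Webster mice (20–30 g, unfasted), nine per dose in groups of three, dosed ip in 0.2% methocel (dose as parent compound) 1 h before testing. Ataxia was scored first on an inverted screen over 60 s as % of mice falling. […] ED50 from at least three doses.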

Mus musculus [4] = test: Inhibition of apomorphine-induced climbing in mice after intraperitoneal administration; assay type: functional; details: ip
In short: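 Male Swiss–Webster mice (25–35 g), ten per dose, were acclimated 30 min in cylindrical cages and then dosed ip. One hour later they received apomorphine 3 mg/kg sc. Climbing was scored in 30-s tests every 5 min for 30 min, starting 15 min after apomorphine. ED50 from at least three doses by nonlinear regression.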

Rattus norvegicus = test: Compound was tested for serum prolactin assay method in rats at 100 mg/kg dose after peroral administration; assay type: functional; details: route oral
In short: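 Seven-week-old male Sprague–Dawley rats, five per group, were dosed orally and killed by decapitation 1 h later. Serum prolactin from trunk blood was measured by radioimmunoassay with [125I]-PRL and expressed as % of control (mean ± SEM).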

[5] = Inhibition of sidman avoidance in squirrel monkeys after peroral administration; assay type: functional; details: po
In short: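 Mature squirrel monkeys, trained on a modified Sidman avoidance lever schedule, were dosed orally and tested in 6-h sessions. Inhibition was expressed as % of each animal's own nondrug responding. At least three doses were given to four animals, with sessions at least 1 week apart. ED50 from nonlinear regression.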

Compound | IC50 (Adenosine receptor A1) [µM] | IC50 [1] [µM] | IC50 [2] [µM] | minimal effective dose (Mus musculus [3]) [mg/kg] | ED50 (Mus musculus [4]) [mg/kg] | Control (Rattus norvegicus) [%] | ED50 [5] [mg/kg]
Cc1nn(C)c(N)c1C(=O)c1ccccc1F | > 10 | > 10 | > 10 | < 10 | – | – | –
Cc1nn(C)c(NC(=O)CNCCCN2CCCCC2C)c1C(=O)c1ccccc1F (stereo unspecified) | – | > 10 | > 10 | 30 | > 100 | 51 | 12.7
CCN(CC)CC(=O)Nc1c(C(=O)c2ccccc2F)c(C)nn1C | > 10 | – | > 10 | 30 | > 100 | 21.8 | 15.6
